From ChEMBL document CHEMBL1833940, “Discovery of 3-(2,6-dichloro-3,5-dimethoxy-phenyl)-1-{6-[4-(4-ethyl-piperazin-1-yl)-phenylamino]-pyrimidin-4-yl}-1-methyl-urea (NVP-BGJ398), a potent and selective inhibitor of the fibroblast growth factor receptor family of receptor tyrosine kinase” (J Med Chem, 2011) come the findings set out here.

Data set [1] can be described thus: Inhibition of BCR-ABL-mediated proliferation of mouse BAF3 cells transformed with TEL-Kinase construct. Format: cell-based.
The nature of data set [2]: Tmax in plasma of RT112/luc1 cells implanted athymic nude mouse at 20 mg/kg, po by LC/MS/MS analysis. Format: ADME, organism-based. More on the design: dose 20 mg/kg, route oral. In outline: (§1)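 Female athymic nude mice carrying subcutaneous RT112/luc1 tumors (ca. 300–400 mm3). Dosing was 5 mg/kg iv by tail vein in NMP/PEG200 (1:9) or 20 mg/kg by oral gavage as a suspension in PEG300/D5W (2:1). Groups (n = 4) were sacrificed from 0.083 to 24 h. Plasma and tumor were measured by LC-MS/MS (LOQ 5 ng/mL, 10 ng/g). Noncompartmental analysis used the linear trapezoidal AUC; F was calculated from dose-normalized AUC.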

Data set [3] is described as follows: Half life in plasma of RT112/luc1 cells implanted athymic nude mouse at 5 mg/kg, iv by LC/MS/MS analysis. Format: ADME, organism-based. Set-up: dose 5 mg/kg, route intravenous. In outline: (§2)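 Female athymic nude mice carried subcutaneous RT112/luc1 tumors (5×10^6 cells, 50% Matrigel; about 300–400 mm3). Dosing was either 5 mg/kg iv by tail vein in NMP/PEG200 (1:9) or 20 mg/kg oral suspension in PEG300/D5W (2:1). Groups of mice (n = 4) were sacrificed at 0.083–24 h. Plasma and tumor levels were measured by LC-MS/MS (LOQ 5 ng/mL, 10 ng/g).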

Data set [4] can be described thus: Half life in plasma of RT112/luc1 cells implanted athymic nude mouse at 20 mg/kg, po by LC/MS/MS analysis. Set-up: dose 20 mg/kg, route oral. Format: ADME, organism-based. In outline:
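Female athymic nude mice carried subcutaneous RT112/luc1 tumors (5 × 10^6 cells in HBSS with 50% Matrigel, right flank; about 300–400 mm3). Dosed by oral gavage at 20 mg/kg as a suspension in PEG300/D5W (2:1, v/v). Groups (n = 4) were sacrificed at 0.083–24 h.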

The nature of data set [5]: Half life in tumor of RT112/luc1 cells implanted athymic nude mouse at 20 mg/kg, po by LC/MS/MS analysis. Format: ADME, organism-based, Neoplasm. Set-up: dose 20 mg/kg, route oral. In outline:
as §2

Data set [6] can be described thus: Plasma clearance in RT112/luc1 cells implanted athymic nude mouse at 5 mg/kg, iv by LC/MS/MS analysis. Format: ADME, organism-based. More on the design: dose 5 mg/kg, route intravenous. Put shortly: as §1
Data set [7] is described as follows: Cmax in Wistar rat at 5 mg/kg, iv after 5 mins by LC-MS/MS analysis. Format: ADME, organism-based. More on the design: dose 5 mg/kg, route intravenous. Particulars: in vivo. In outline: (§3)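 Female Wistar rats received either an iv femoral-vein dose of 5 mg/kg in NMP/PEG200 (1:9) or an oral dose of monophosphate salt at 10 mg/kg (free base) in acetate buffer pH 4.6/PEG300. Plasma was sampled by sublingual bleeding at 0.083–24 h (n = 4 staggered, or n = 3–4 serial). Plasma levels were measured by LC-MS/MS (LOQ 10 ng/mL).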

The nature of data set [8]: Apparent terminal half life in Wistar rat at 5 mg/kg, iv by LC-MS/MS analysis. Format: ADME, organism-based. Set-up: dose 5 mg/kg, route intravenous. Particulars: in vivo, read-out: t1/2 lambda z (converted). In outline:
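Female Wistar rats. IV: 5 mg/kg into the femoral vein as a solution in NMP/PEG200 (1:9, v/v). Oral: monophosphate salt at 10 mg/kg (free base equivalents) as a solution in acetic acid–acetate buffer pH 4.6/PEG300. Plasma was taken by sublingual bleeding at 0.083–24 h, from staggered groups (n = 4) or one sequentially bled group. Assayed by LC-MS/MS (LOQ 10 ng/mL); noncompartmental analysis.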

Data set [9] is described as follows: Cmax in Wistar rat at 10 mg/kg, po by LC-MS/MS analysis. Format: ADME, organism-based. More on the design: dose 10 mg/kg, route oral. Particulars: in vivo. Put shortly: as §3
For data set [10], the system named is Rattus norvegicus. Kind of data set: Dose normalized AUC in Wistar rat at 10 mg/kg, po by LC-MS/MS analysis. Format: ADME, organism-based. Set-up: dose 10 mg/kg, route oral. The note with it: in vivo. In outline: as §3
Data set [11] has as its system HT1197. Kind of data set: Antiproliferative activity against human HT1197 cells after 72 hrs. The note with it: HT1197, 72 h. Format: functional, cell-based. Put shortly:
(§4)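 Bladder cancer lines from ATCC or DSMZ were seeded in 96-well plates (RT4, RT112 at 8500 cells/well; others at 5000 cells/well) in growth medium. Compound dilutions or DMSO were added 24 h later and incubated 72 h. Cells were fixed with glutaraldehyde, stained with 0.05% methylene blue and eluted with 3% HCl, then OD650 nm was read.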

Data set [12] has as its system VM-CUB-1. In words: Antiproliferative activity against human VMCUB1 cells after 72 hrs. Particulars: VM-CUB-1, 72 h. Format: functional, cell-based. In outline:
as §4

Data set [13] relates to UMUC3. Kind of data set: Antiproliferative activity against human UM-UC-3 cells after 72 hrs. Format: functional, cell-based. Particulars: UMUC3, 72 h. Put shortly:
as §4

In data set [14] the target is Receptor tyrosine-protein kinase erbB-4 (Homo sapiens, UniProt Q15303). In words: Inhibition of recombinant ERBB4. Put shortly: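 Purified recombinant kinases under optimized conditions with peptide substrates. ATP was set at each kinase's Km. Phosphorylation was read by microfluidic mobility-shift separation of substrate and product; IC50 determined.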
Data set [15] concerns the target Phosphatidylinositol 4,5-bisphosphate 3-kinase catalytic subunit delta isoform (Homo sapiens, UniProt O00329). Kind of data set: Inhibition of recombinant PI3Kdelta by luminescent kinase assay.
The test system of data set [16] is BaF3. In words: Antiproliferative activity against mouse wild type BAF3 cells assessed as decrease in cell viability by luminescence-based assay. Put shortly:
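IL-3-independent BaF3 or BaF3 Tel-TK cells were grown in RPMI-1640 with 10% FBS and seeded at 4250 cells/well in 384-well plates. Compound serially diluted in DMSO was pin-transferred, followed by 48 h at 37 °C, 5% CO2. Viability was read by Bright-Glo luciferase luminescence.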

The test system of data set [17] is Rattus norvegicus. Kind of data set: Toxicity in nude Rowett rat xenografted with human RT112 cells assessed as body weight loss at 5 mg/kg, po qd administered for 20 days. Format: organism-based, RT-112. Set-up: dose 5 mg/kg, route oral. The note with it: in vivo, 480 h. Put shortly:
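Female nude Rowett rats carried subcutaneous RT112 tumors (1 × 10^6 cells in Matrigel), starting at about 100 mm3. The monophosphate salt was gavaged daily for 20 days at 5, 10 or 15 mg/kg (free base) in acetate buffer pH 4.6/PEG300 (1:1), n = 8. Body weight and morbidity were monitored; ANOVA with Dunnett's test.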
A general note: A xenograft is tissue or cells of one species grown in another, often human tumour cells in immunodeficient mice.

Data set [18] concerns Rattus norvegicus. In words: Inhibition of FGFR autophosphorylation in RT112 tumor bearing nude rowett rat assessed as decrease in pFRS2 concentration at 4.25 mg/kg, po administered as a single dose by Western blot analysis. Format: functional, organism-based. More on the design: dose 4.25 mg/kg. In outline:
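RT112 tumor-bearing nude Rowett rats (n = 4) received a single oral dose of monophosphate salt at 4.25 or 8.51 mg/kg free base. Tumors were collected at time points up to 24 h and lysed in Tris/Triton buffer with vanadate and protease inhibitors. Western blots were run for pFRS2(Tyr196) and pMAPK, with total FRS2, total MAPK or β-tubulin as loading controls.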
A general note: A western blot detects proteins with antibodies after separation by electrophoresis.

The test system of data set [19] is Tumour. In words: Drug uptake in tumour of nude Rowett rat bearing human RT112 cells at 4.25 mg/kg, po administered as a single dose after 3 hrs by LC-MS/MS analysis. Format: ADME, organism-based, Neoplasm, RT-112. Set-up: dose 4.25 mg/kg, route oral. The note with it: in vivo. In outline:
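Nude Rowett rats bearing subcutaneous RT112 tumors (n = 4) received a single gavage of monophosphate salt at 4.25 or 8.51 mg/kg free base in acetate buffer pH 4.6/PEG300. Tumors were collected at intervals after dosing, frozen and homogenized in an equal volume of ice-cold PBS. Compound levels were measured by LC-MS/MS (LOQ 3 ng/mL).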

The source made the active and inactive calls. No cut-off for these calls is given here.

Sequence of Receptor tyrosine-protein kinase erbB-4 (Q15303 whole entry, canonical isoform): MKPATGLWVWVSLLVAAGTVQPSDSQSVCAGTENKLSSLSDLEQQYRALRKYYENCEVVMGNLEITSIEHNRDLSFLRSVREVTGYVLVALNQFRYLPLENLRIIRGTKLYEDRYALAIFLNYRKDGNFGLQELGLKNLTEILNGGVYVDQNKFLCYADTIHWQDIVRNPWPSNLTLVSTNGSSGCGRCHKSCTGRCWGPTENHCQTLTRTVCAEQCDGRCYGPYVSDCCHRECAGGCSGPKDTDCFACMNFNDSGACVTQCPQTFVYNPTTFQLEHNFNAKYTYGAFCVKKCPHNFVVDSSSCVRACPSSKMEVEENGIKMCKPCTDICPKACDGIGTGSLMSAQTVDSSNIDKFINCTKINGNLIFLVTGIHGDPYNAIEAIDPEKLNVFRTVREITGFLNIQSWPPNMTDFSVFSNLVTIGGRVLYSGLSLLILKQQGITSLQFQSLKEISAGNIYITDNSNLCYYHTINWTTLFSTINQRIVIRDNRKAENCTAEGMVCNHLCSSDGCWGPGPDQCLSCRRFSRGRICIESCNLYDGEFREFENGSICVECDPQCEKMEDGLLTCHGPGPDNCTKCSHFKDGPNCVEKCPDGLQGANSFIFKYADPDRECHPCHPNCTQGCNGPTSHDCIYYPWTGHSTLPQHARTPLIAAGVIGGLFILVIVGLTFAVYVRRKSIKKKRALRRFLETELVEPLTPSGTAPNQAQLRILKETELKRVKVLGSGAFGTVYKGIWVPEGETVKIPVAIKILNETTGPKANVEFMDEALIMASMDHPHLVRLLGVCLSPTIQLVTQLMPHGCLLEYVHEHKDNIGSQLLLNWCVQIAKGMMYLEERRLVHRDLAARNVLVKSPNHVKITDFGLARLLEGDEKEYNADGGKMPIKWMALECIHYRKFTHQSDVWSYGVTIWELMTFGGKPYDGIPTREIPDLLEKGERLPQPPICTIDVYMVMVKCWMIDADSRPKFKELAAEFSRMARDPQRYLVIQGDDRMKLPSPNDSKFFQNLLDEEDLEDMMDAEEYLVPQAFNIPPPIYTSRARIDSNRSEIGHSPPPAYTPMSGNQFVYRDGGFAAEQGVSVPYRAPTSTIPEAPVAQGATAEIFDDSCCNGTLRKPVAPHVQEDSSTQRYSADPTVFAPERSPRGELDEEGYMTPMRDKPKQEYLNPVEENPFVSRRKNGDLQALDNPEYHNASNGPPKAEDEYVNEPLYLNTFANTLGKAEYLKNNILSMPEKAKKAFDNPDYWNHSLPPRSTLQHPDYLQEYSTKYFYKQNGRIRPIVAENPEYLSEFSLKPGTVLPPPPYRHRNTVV
Sequence of Phosphatidylinositol 4,5-bisphosphate 3-kinase catalytic subunit delta isoform (O00329 whole entry, canonical isoform): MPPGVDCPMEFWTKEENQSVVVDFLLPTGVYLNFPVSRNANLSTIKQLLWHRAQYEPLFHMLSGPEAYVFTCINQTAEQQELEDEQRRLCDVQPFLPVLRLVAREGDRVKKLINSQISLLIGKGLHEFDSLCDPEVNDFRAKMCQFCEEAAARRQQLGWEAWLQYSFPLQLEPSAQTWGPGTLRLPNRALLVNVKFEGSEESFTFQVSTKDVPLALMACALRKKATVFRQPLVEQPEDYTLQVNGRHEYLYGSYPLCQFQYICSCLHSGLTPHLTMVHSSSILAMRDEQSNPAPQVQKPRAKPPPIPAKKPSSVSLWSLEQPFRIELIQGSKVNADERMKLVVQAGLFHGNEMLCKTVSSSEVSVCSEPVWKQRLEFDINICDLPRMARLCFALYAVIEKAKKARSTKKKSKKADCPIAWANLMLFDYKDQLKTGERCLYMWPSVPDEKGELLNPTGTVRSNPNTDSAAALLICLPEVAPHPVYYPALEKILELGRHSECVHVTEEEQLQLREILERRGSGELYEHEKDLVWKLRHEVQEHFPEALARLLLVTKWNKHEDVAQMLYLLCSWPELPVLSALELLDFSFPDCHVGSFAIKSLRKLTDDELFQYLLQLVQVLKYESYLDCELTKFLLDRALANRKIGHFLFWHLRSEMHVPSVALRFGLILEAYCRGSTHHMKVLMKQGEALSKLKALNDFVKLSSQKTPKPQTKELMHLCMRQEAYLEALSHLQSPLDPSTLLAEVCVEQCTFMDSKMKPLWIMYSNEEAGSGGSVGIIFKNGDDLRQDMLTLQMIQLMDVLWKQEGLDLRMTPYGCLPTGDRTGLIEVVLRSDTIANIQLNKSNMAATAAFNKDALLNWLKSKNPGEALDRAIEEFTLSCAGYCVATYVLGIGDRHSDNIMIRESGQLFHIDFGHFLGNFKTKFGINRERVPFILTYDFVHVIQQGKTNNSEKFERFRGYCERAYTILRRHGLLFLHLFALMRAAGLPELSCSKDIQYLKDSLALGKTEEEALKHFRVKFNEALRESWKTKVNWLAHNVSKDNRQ

With `CCN1CCN(c2ccc(Nc3cc(N(C)C(=O)Nc4c(Cl)c(OC)cc(OC)c4Cl)ncn3)cc2)CC1.O=P(O)(O)O` [INFIGRATINIB PHOSPHATE], the IC50 (usually the concentration at which inhibition is half-maximal) in [1] is 2190 nM; in data set [11], 1160 nM; in data set [12], > 3000 nM; in data set [13], > 3000 nM; in data set [14], > 10000 nM; in data set [15], > 9000 nM. In addition, the IC50 in data set [16] amounted to 1860 nM. Further, the Tmax (as a rule, the time from dosing to the highest level) in [2] was found to be 1 h. The half-life in [3] was 9.3 h; in [4] it was 4.3 h; in [5] it was 13 h; in [8], 4.5 h. Also, in [6], the clearance (commonly a measure of how efficiently the substance is removed, as volume per time) is 55 mL/min/kg. The figures for the Cmax in data set [7] and in [9] were 970 nM and 260 nM, respectively. In data set [10], this molecule displayed an AUC/dose of 0.25 µM·h. Besides, the Activity entry in [17] is listed as “Non-toxic”. Moreover, the inhibition result in [18] is “Active”. Besides, the Drug uptake in data set [19] worked out at 0.83 nmol/g.
